Measured values collected from several papers.
Lines come from different studies, so protocols differ. pIC50: −log10 of the molar value.

COc1ccc2c(c1)/C(=N/NC(=O)c1cc3ccccc3[nH]1)C(=O)N2Cc1ccccc1 — inhibition (A549; cell growth or viability; 30 µM): 97.4%
COC(=O)C(Cc1ccccc1)n1c(C)nc2c(N)nc(=O)[nH]c21 (stereo not shown) — pIC50 (unidentified influenza virus; viral replication; A549, H1N1 PR8; 24 h): 6.47
Cc1c(C)c2c(c(C)c1O)CCC(C)(C(=O)O)O2 (stereo not shown) — pIC50 (ABTS scavenging; 1 h): 4.70
O=C(c1ccc(F)cc1)c1c[nH]c2ncc(-c3ccc(N4CCOCC4)nc3)cc12 — viability (A549; cell growth or viability, MTT; 10 µM, 48 h): 77.1%
C[C@]12CCC(=O)C[C@@H]1CC[C@@H]1[C@@H]2CC[C@@]2(C)[C@H]1CC[C@]2(C)O — pIC50 (NIH3T3; cell growth or viability, MTT; 24 h): < 4.52
CCC1(c2ccc(N)cc2)CCC(=O)NC1=O (stereo not shown) — pIC50 (PC-3; cell growth or viability, CCK-8; 48 h): < 4.30
COC(=O)C(Cc1c[nH]c2ccccc12)n1c(C)nc2c(N)nc(=O)[nH]c21 (stereo not shown) — pIC50 (unidentified influenza virus; viral replication; A549, H1N1 PR8; 24 h): 6.51
N=C(N)c1ccc(OCCCCCOc2ccc(C(=N)N)cc2)cc1 — IC50 (Leishmania donovani; parasite growth, resazurin; 72 h, promastigote): 1 mg/L
Cc1c(C)c2c(c(C)c1O)CCC(C)(C(=O)O)O2 (stereo not shown) — IC50 (ABTS scavenging): 6.16 mg/L
C[C@@H]1[C@H](O)[C@@H](C)/C=C/C=C/C=C/C=C/C=C/C=C/C=C/[C@H](O[C@@H]2O[C@H](C)[C@@H](O)[C@H](N)[C@@H]2O)C[C@@H]2O[C@](O)(C[C@@H](O)C[C@@H](O)[C@H](O)CC[C@@H](O)C[C@@H](O)CC(=O)O[C@H]1C)C[C@H](O)[C@H]2C(=O)O — IC50 (Leishmania donovani; parasite growth; amastigote): 0.21 mg/L
Cc1nc2c(N)nc(=O)[nH]c2n1C(Cc1c[nH]c2ccccc12)C(=O)O (stereo not shown) — pIC50 (unidentified influenza virus; viral replication; A549, H1N1 PR8; 24 h): 6.29
COc1cc(Nc2nc(C#N)cc3c(-c4ccccc4)n[nH]c23)cc(OC)c1OC — pIC50 (PC-3; cell growth or viability, MTS; 48 h): 5.37
CC(C)(C)OC(=O)N1CCN(c2ccc(-c3cnc4c(c3)c(C(=O)c3ccc(F)cc3)cn4CC3CC3)cn2)CC1 — viability (A549; cell growth or viability, MTT; 10 µM, 48 h): 79.8%
Nc1ncnc2c([C@@H]3N[C@H](CO)[C@@H](O)[C@H]3O)c[nH]c12 — inhibition (Western equine encephalitis virus; viral replication, inhibitor; Vero 76; 3 µM): 0.5%
COc1ccc(C(=O)c2c[nH]c3ncc(-c4ccc(N5CCNCC5)nc4)cc23)cc1 — viability (A549; cell growth or viability, MTT; 10 µM, 48 h): 110%
O=C(N/N=C1\C(=O)N(Cc2ccccc2)c2ccc(Cl)cc21)c1cc2ccccc2[nH]1 — pIC50 (A549; cell growth or viability, imaging; 24 h): 5.75
CCOC(=O)c1c([C@@H]2C[C@H]2c2ccccc2)n(C)c2ccc(O)cc12 (relative stereo) — MIC50 (Punta Toro virus; cytopathic effect): > 100 mg/L
Cc1nc2c(N)nc(N)nc2n1C(Cc1ccc(O)cc1)C(=O)O (stereo not shown) — pIC50 (unidentified influenza virus; viral replication; A549, H1N1 PR8; 24 h): 7.62
CC(C)=CCC/C(C)=C/COc1cc(O)cc(O)c1C(=O)c1ccccc1 — pIC50 (ABTS scavenging): 2.43
